In ChEMBL document CHEMBL4152277, “Structure-activity relationships of β-hairpin mimics as modulators of amyloid β-peptide aggregation” (Eur J Med Chem, 2018):
The source made the active and inactive calls. The calls are words filed in the database; no cut-off is given here.

Columns and labels:
[1] = target: Amyloid-beta precursor protein (Homo sapiens) (UniProt P05067); experiment: Inhibition of amyloid beta (1 to 42) (unknown origin) aggregation assessed as reduction in intensity of fluorescence plateau of aggregation at 10 uM using compound dissolved in DMSO measured after 42 hrs by Thioflavin T fluorescence assay relative to control; set-up: scale not given: the % may be the effect or the level left
Chain of Amyloid-beta precursor protein (Homo sapiens) (P05067 whole entry, the tested form may be a part): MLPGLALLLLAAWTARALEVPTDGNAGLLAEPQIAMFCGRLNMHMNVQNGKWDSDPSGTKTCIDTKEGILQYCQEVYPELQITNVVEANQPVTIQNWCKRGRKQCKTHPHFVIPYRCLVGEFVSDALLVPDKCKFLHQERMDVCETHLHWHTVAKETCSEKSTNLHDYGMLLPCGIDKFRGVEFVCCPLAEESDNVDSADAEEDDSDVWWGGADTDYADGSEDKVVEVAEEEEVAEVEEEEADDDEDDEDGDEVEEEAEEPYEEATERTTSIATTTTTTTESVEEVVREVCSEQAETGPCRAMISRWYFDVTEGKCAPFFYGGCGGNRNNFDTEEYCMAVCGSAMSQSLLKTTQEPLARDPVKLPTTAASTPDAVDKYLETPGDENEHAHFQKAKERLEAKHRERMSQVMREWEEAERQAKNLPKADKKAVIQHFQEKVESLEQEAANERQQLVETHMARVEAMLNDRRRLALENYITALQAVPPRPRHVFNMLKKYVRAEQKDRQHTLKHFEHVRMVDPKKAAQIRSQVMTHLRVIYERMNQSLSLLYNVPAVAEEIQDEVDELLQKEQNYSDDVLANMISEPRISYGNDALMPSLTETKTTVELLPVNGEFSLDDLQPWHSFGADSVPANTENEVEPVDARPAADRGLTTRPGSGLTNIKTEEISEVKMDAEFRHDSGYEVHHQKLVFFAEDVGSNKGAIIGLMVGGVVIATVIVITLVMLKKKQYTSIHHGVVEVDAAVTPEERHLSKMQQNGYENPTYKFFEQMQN
How it was run: (§1)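 Aβ1-42 dissolved in 1% aqueous ammonia at 1 mM, diluted to 0.2 mM in 10 mM Tris-HCl, 100 mM NaCl pH 7.4 just before use. Final 10 µM peptide added to 40 µM ThT with compound (final DMSO 0.5% v/v), room temperature. Triplicate wells, ex/em 440/480 nm for 42 h, read 2–4 times on different days. t1/2 extension and plateau F reduction are computed as % of peptide-alone values.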

[2] = target: Amyloid-beta precursor protein (Homo sapiens) (UniProt P05067); experiment: Inhibition of amyloid beta (1 to 42) (unknown origin) aggregation assessed as reduction in intensity of fluorescence plateau of aggregation at 100 uM using compound dissolved in DMSO measured after 42 hrs by Thioflavin T fluorescence assay relative to control; set-up: scale not given: the % may be the effect or the level left; how it was run: as §1
[3] = target: Amyloid-beta precursor protein (Homo sapiens) (UniProt P05067); experiment: Inhibition of amyloid beta (1 to 42) (unknown origin) aggregation assessed as increase in time of half-life of aggregation at 10 uM using compound dissolved in DMSO measured after 42 hrs by Thioflavin T fluorescence assay relative to control; set-up: scale not given: the % may be the effect or the level left; how it was run: as §1
[4] = target: Amyloid-beta precursor protein (Homo sapiens) (UniProt P05067); experiment: Inhibition of amyloid beta (1 to 42) (unknown origin) aggregation assessed as increase in time of half-life of aggregation at 100 uM using compound dissolved in DMSO measured after 42 hrs by Thioflavin T fluorescence assay relative to control; set-up: scale not given: the % may be the effect or the level left; how it was run: as §1
[5] = target: Amyloid-beta precursor protein (Homo sapiens) (UniProt P05067); experiment: Inhibition of amyloid beta (1 to 42) (unknown origin) aggregation assessed as increase in time of half-life of aggregation at 100 uM using compound dissolved in water measured after 42 hrs by Thioflavin T fluorescence assay relative to control; set-up: scale not given: the % may be the effect or the level left
How it was run: (§2)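 ThT kinetics of 10 µM Aβ1-42 (from 1 mM ammonia stock, diluted in 10 mM Tris-HCl, 100 mM NaCl, pH 7.4) with 40 µM ThT at room temperature. Compound is dissolved in water (0.5% v/v) rather than DMSO and used at 10:1 compound/peptide. Fluorescence 440/480 nm over 42 h. t1/2 and plateau F are expressed as % change versus peptide alone.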

[6] = target: Amyloid-beta precursor protein (Homo sapiens) (UniProt P05067); experiment: Inhibition of amyloid beta (1 to 42) (unknown origin) aggregation at 1 to 100 uM treated at 19 to 44 hrs after fibrillization kinetics by Thioflavin T fluorescence assay
How it was run: (§3)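 Same ThT set-up (10 µM Aβ1-42, 40 µM ThT, Tris-HCl/NaCl pH 7.4, room temperature, 440/480 nm), except compound is added at the start of kinetics or 3, 19 or 44 h after it. Tested at 1:1 and 10:1 compound/peptide ratios.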

[7] = target: Amyloid-beta precursor protein (Homo sapiens) (UniProt P05067); experiment: Inhibition of amyloid beta (1 to 42) (unknown origin) oligomerization assessed as amyloid beta monomer level at 100 uM after 6 hrs by capillary electrophoresis method (reference value: 4%); set-up: scale not given: the % may be the effect or the level left
How it was run: (§4)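 Aβ1-42 reconstituted at 100 µM final in 20 mM phosphate pH 7.4 with 2.5% v/v DMSO (compound stock or control), compound at 10:1 ratio. Profiles taken at 0, 2, 6 and 12 h. CE in fused silica capillary, 80 mM phosphate pH 7.4, −30 kV, 20°C, UV 190 nm. Monomer peak area is related to that of peptide alone at 0 h.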

[8] = target: Amyloid-beta precursor protein (Homo sapiens) (UniProt P05067); experiment: Inhibition of amyloid beta (1 to 42) (unknown origin) aggregation at 100 uM after 42 hrs by uranyl acetate staining based transmission electron microscopic method
How it was run: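 Samples are prepared as for ThT: 10 µM Aβ1-42 in 10 mM Tris-HCl, 100 mM NaCl pH 7.4, ±100 µM compound, incubated 42 h. Aliquots adsorbed 2 min on 300-mesh carbon grids, washed, dried, negatively stained 45 s and imaged by TEM.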

[9] = target: Amyloid-beta precursor protein (Homo sapiens) (UniProt P05067); experiment: Inhibition of amyloid beta (1 to 42) (unknown origin) aggregation assessed as increase in time of half-life of aggregation at 1 uM using compound dissolved in DMSO measured after 42 hrs by Thioflavin T fluorescence assay relative to control; how it was run: as §1
[10] = target: Amyloid-beta precursor protein (Homo sapiens) (UniProt P05067); experiment: Inhibition of amyloid beta (1 to 42) (unknown origin) aggregation at 1 to 100 uM treated immediately or 3 hrs after fibrillization kinetics by Thioflavin T fluorescence assay; how it was run: as §3
[11] = target: Amyloid-beta precursor protein (Homo sapiens) (UniProt P05067); experiment: Inhibition of amyloid beta (1 to 42) (unknown origin) oligomerization assessed as increase in amyloid beta monomer level at 100 uM up to 2 hrs by capillary electrophoresis method; how it was run: as §4
[12] = target: Amyloid-beta precursor protein (Homo sapiens) (UniProt P05067); experiment: Inhibition of amyloid beta (1 to 42) (unknown origin) oligomerization assessed as amyloid beta monomer level at 100 uM after 12 hrs by capillary electrophoresis method (reference value: 0%); set-up: scale not given: the % may be the effect or the level left; how it was run: as §4
[13] = target: Amyloid-beta precursor protein (Homo sapiens) (UniProt P05067); experiment: Inhibition of amyloid beta (1 to 42) (unknown origin) aggregation assessed as reduction in intensity of fluorescence plateau of aggregation at 1 uM using compound dissolved in DMSO measured after 42 hrs by Thioflavin T fluorescence assay relative to control; set-up: scale not given: the % may be the effect or the level left; how it was run: as §1
[14] = target: Amyloid-beta precursor protein (Homo sapiens) (UniProt P05067); experiment: Inhibition of amyloid beta (1 to 42) (unknown origin) aggregation assessed as reduction in intensity of fluorescence plateau of aggregation at 100 uM using compound dissolved in water measured after 42 hrs by Thioflavin T fluorescence assay relative to control; set-up: scale not given: the % may be the effect or the level left; how it was run: as §2

Row | Compound | Activity [1] | Activity [2] | Activity [3] | Activity [4] | Activity [5] [%] | inhibition [6] | Activity [7] [%] | inhibition [8] | Activity [9] | inhibition [10] | inhibition [11] | Activity [12] [%] | Activity [13] | Activity [14] [%]
1 | CSCC[C@H](NC(=O)[C@H](CC(C)C)NC(=O)CN)C(=O)N[C@H](C(=O)NCC(=O)N1CC[C@@H](NS(=O)(=O)c2ccc(C)cc2)[C@H](N2CCC[C@H]2C(=O)N[C@@H](CCCCN)C(=O)N[C@@H](CC(C)C)C(=O)N[C@H](C(=O)N[C@@H](Cc2ccccc2)C(=O)N[C@@H](Cc2ccccc2)C(N)=O)C(C)C)C1)C(C)C | 90% | 97% | inactive | inactive |  |  |  |  |  |  |  |  |  | 
2 | COc1ccc(NC(C)=O)cc1C(=O)NNC(=O)[C@H](CCCCN)NC(=O)[C@@H]1CCCN1[C@@H]1CN(C(=O)[C@@H](NC(=O)[C@H](C)N)C(C)C)CC[C@H]1NC(=O)OC(C)(C)C | inactive | 43% | 13% | 29% |  |  |  |  |  |  |  |  |  | 
3 | COC(=O)[C@@H]1CCCN1[C@@H]1CNCC[C@H]1NS(=O)(=O)c1ccc(C)cc1 | inactive | 23% | inactive | inactive |  |  |  |  |  |  |  |  |  | 
4 | COc1ccc(NC(C)=O)cc1C(=O)NNC(=O)[C@H](CCCCN)NC(=O)[C@@H]1CCCN1[C@@H]1CN(C(=O)[C@@H](NC(=O)[C@H](C)N)C(C)C)CC[C@H]1N | inactive | 18% | inactive | inactive |  |  |  |  |  |  |  |  |  | 

More lines, now with the values ahead:

Row | Activity [1] | Activity [2] | Activity [3] | Activity [4] | Activity [5] [%] | inhibition [6] | Activity [7] [%] | inhibition [8] | Activity [9] | inhibition [10] | inhibition [11] | Activity [12] [%] | Activity [13] | Activity [14] [%] | Compound
5 | inactive | inactive | 23% | 59% |  |  |  |  |  |  |  |  |  |  | COc1ccc(NC(C)=O)cc1C(=O)NNC(=O)[C@H](CCCCN)NC(=O)[C@@H]1CCCN1[C@@H]1CN(C(=O)[C@@H](NC(=O)[C@H](C)NC(=O)OC(C)(C)C)C(C)C)CC[C@H]1NS(=O)(=O)c1ccc(C)cc1
6 | inactive | inactive | inactive | inactive |  |  |  |  |  |  |  |  |  |  | COc1ccc(NC(C)=O)cc1C(=O)NNC(=O)[C@H](CCCCNC(=O)OCc1ccccc1)NC(=O)[C@@H]1CCCN1[C@@H]1CN(C(=O)[C@@H](NC(=O)[C@H](C)NC(=O)OC(C)(C)C)C(C)C)CC[C@H]1NS(=O)(=O)c1ccc(C)cc1
7 | 38% | 66% | 36% | 76% | 96 | inactive | 49 | Active | inactive | Active | inactive | 31 | 38% | 81 | COc1ccc(NC(C)=O)cc1C(=O)NNC(=O)[C@H](CCCCN)NC(=O)[C@@H]1CCCN1[C@@H]1CN(C(=O)[C@@H](NC(=O)[C@H](C)N)C(C)C)CC[C@H]1NS(=O)(=O)c1ccc(C)cc1
8 | inactive | 32% | inactive | 30% | 58 |  |  |  | inactive |  |  |  | inactive | 35 | COc1ccc(NC(C)=O)cc1C(=O)NNC(=O)[C@H](CCCCN)NC(=O)[C@@H]1CCCN1[C@@H]1CN(C(=O)[C@@H](NC(=O)[C@H](C)NC(=O)[C@@H](N)C(C)C)C(C)C)CC[C@H]1NS(=O)(=O)c1ccc(C)cc1
9 | inactive | 54% | 27% | 56% |  |  |  | Active |  |  |  |  |  |  | COc1ccc(NC(C)=O)cc1C(=O)NNC(=O)[C@H](CCCCN)NC(=O)[C@@H]1CCCN1[C@@H]1CN(C(=O)[C@@H](NC(=O)[C@H](C)N)C(C)C)CC[C@H]1NS(=O)(=O)c1ccc(N)cc1
